Legend:
[1] = system: Rattus norvegicus; assay: Mean sodium excretion in rats when compound administered at 0 mg/kg po and vehicle dosed at 0 umol/kg; type: ADME, organism-based; set-up: dose 0 mg/kg, route oral; conditions: in vivo
Method in brief: (§1)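 Male Sprague-Dawley rats (HC/CFY, 175-200 g) fasted and water-deprived 18 h before and during the test. Dosed by gavage at 2.5-160 mg/kg in 1% carboxymethyl cellulose/0.1% Tween 80, 0.5 mL/100 g bw. Immediately hydrated with water (2.5 mL/100 g bw, po). Urine collected 6 h in metabolic cages; Na+ and K+ by flame photometry; mean mequiv/6 h/kg bw; nonpaired Student t-test.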

[2] = system: Rattus norvegicus; assay: Mean sodium excretion in rats when compound administered at 80 mg/kg po and vehicle dosed at 297.03 umol/kg; type: ADME, organism-based; set-up: dose 80 mg/kg, route oral; conditions: in vivo; method in brief: as §1
[3] = system: Rattus norvegicus; assay: Mean urinary output in rats when compound administered at 0 mg/kg po and vehicle dosed at 0 umol/kg; type: ADME, organism-based, Urine; set-up: dose 0 mg/kg, route oral; conditions: in vivo
Method in brief: (§2)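 Water-loaded male Sprague-Dawley rats (HC/CFY, 175-200 g) fasted and without water for 18 h. Oral gavage of 2.5-160 mg/kg in 1% CMC with 0.1% Tween 80, then distilled water 2.5 mL/100 g po. Urine collected 6 h in metabolic cages, mean output in mL/6 h/kg bw. Unpaired Student t-test against vehicle; dose-response by linear regression.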

[4] = system: Rattus norvegicus; assay: Mean potassium excretion in rats when compound administered at 5 mg/kg po and vehicle dosed at 18.56 umol/kg; type: ADME, organism-based; set-up: dose 5 mg/kg, route oral; conditions: in vivo; method in brief: as §1
[5] = system: Rattus norvegicus; assay: Mean Chlorine excretion in rats when compound administered at 10 mg/kg po and vehicle dosed at 37.13 umol/kg; type: ADME, organism-based; set-up: dose 10 mg/kg, route oral; conditions: in vivo
Method in brief: (§3)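 Male Sprague-Dawley rats (HC/CFY, 175-200 g), no food or water for 18 h before and during the test. Single gavage dose (2.5-160 mg/kg; vehicle 1% carboxymethyl cellulose/0.1% Tween 80, 0.5 mL/100 g bw), then distilled water 2.5 mL/100 g bw po. Individual metabolic cages, 6 h urine. K+ by flame photometry, Cl- colorimetric, as mequiv/6 h/kg bw; unpaired Student t-test vs control.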

[6] = system: Rattus norvegicus; assay: Mean Chlorine excretion in rats when compound administered at 20 mg/kg po and vehicle dosed at 74.26 umol/kg; type: ADME, organism-based; set-up: dose 20 mg/kg, route oral; conditions: in vivo; method in brief: as §3
[7] = system: Rattus norvegicus; assay: Mean Chlorine excretion in rats when compound administered at 80 mg/kg po and vehicle dosed at 297.03 umol/kg; type: ADME, organism-based; set-up: dose 80 mg/kg, route oral; conditions: in vivo; method in brief: as §3
[8] = Acute toxicity in mice when given po; type: organism-based; conditions: mouse, in vivo, read-out: DL50 (the source's name)
Method in brief: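 Male Swiss mice (SPF, HC/CFLP strain, 20–25 g), oral dosing; mortality followed over 15 days; LD50 derived by the Litchfield and Wilcoxon method.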

[9] = system: Rattus norvegicus; assay: Urinary sodium 1 hr after the compound was administered 100 mg/kg po in rat; type: ADME, organism-based, Urine; set-up: dose 100 mg/kg, route oral; conditions: in vivo
Method in brief: (§4)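 Onset and duration study in fasted, water-loaded male Sprague-Dawley rats housed two per metabolic cage, six pairs per group. Single oral dose given, then water 2.5 mL/100 g po. Urine volume and sodium (flame photometry) measured over 0-1, 1-2, 2-3, 3-4 and 4-6 h intervals. Mean values compared with vehicle by Student t-test.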

[10] = system: Rattus norvegicus; assay: Mean sodium excretion in rats when compound administered at 2.5 mg/kg po and vehicle dosed at 9.28 umol/kg; type: ADME, organism-based; set-up: dose 2.5 mg/kg, route oral; conditions: in vivo; method in brief: as §1
[11] = system: Rattus norvegicus; assay: Mean urinary output in rats when compound administered at 5 mg/kg po and vehicle dosed at 18.56 umol/kg; type: ADME, organism-based, Urine; set-up: dose 5 mg/kg, route oral; conditions: in vivo; method in brief: as §2
[12] = system: Rattus norvegicus; assay: Volume of urine 4 hr after the compound was administered 100 mg/kg po in rat; type: ADME, organism-based; set-up: dose 100 mg/kg, route oral; conditions: in vivo
Method in brief: (§5)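 Onset/duration protocol: male Sprague-Dawley rats (HC/CFY, 175-200 g), food and water withdrawn for 18 h before and during the test. Single gavage dose in 1% carboxymethyl cellulose/0.1% Tween 80 (0.5 mL/100 g bw), then distilled water load (2.5 mL/100 g bw po). Two rats per metabolic cage, six pairs per group. Urine collected at 0-1, 1-2, 2-3, 3-4 and 4-6 h; Na+ by flame photometry. Vehicle controls; nonpaired Student t-test.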

[13] = system: Rattus norvegicus; assay: Volume of urine 3h after the compound was administered 100 mg/kg po in rat; type: ADME, organism-based; set-up: dose 100 mg/kg, route oral; conditions: in vivo; method in brief: as §5
[14] = organism: Rattus norvegicus; assay: Mean sodium excretion in rats (Control/Drug treatment value); value 0.35/2.88; type: ADME, organism-based; conditions: in vivo
[15] = system: Rattus norvegicus; assay: Mean sodium excretion in rats when compound administered at 160 mg/kg po and vehicle dosed at 594.07 umol/kg; type: ADME, organism-based; set-up: dose 160 mg/kg, route oral; conditions: in vivo; method in brief: as §1
[16] = system: Rattus norvegicus; assay: Mean potassium excretion in rats when compound administered at 20 mg/kg po and vehicle dosed at 74.26 umol/kg; type: ADME, organism-based; set-up: dose 20 mg/kg, route oral; conditions: in vivo; method in brief: as §3
[17] = system: Rattus norvegicus; assay: Mean potassium excretion in rats when compound administered at 0 mg/kg po and vehicle dosed at 0 umol/kg; type: ADME, organism-based; set-up: dose 0 mg/kg, route oral; conditions: in vivo; method in brief: as §3
[18] = organism: Rattus norvegicus; assay: Dose required to produce increase in 200 % in urine production vs control groups; type: functional
Method in brief: (§6)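 Male Sprague-Dawley rats (HC/CFY, 175-200 g), fasted and water-deprived 18 h before and during the test. Compound dosed by gavage in 1% carboxymethyl cellulose/0.1% Tween 80, then water load 2.5 mL/100 g bw po. Urine collected 6 h in metabolic cages; Na+ by flame photometry. Effective doses vs vehicle controls derived by linear regression of dose-response data.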

[19] = system: Rattus norvegicus; assay: Mean potassium excretion in rats when compound administered at 80 mg/kg po and vehicle dosed at 297.03 umol/kg; type: ADME, organism-based; set-up: dose 80 mg/kg, route oral; conditions: in vivo; method in brief: as §1
[20] = system: Rattus norvegicus; assay: Mean sodium excretion in rats when compound administered at 10 mg/kg po and vehicle dosed at 37.13 umol/kg; type: ADME, organism-based; set-up: dose 10 mg/kg, route oral; conditions: in vivo; method in brief: as §1
[21] = system: Rattus norvegicus; assay: Dose required to produce an excretion of 2 mequiv of Na+/kg bw/6h vs control groups; type: functional; method in brief: as §6
[22] = system: Rattus norvegicus; assay: Urinary sodium 4 hr after the compound was administered 100 mg/kg po in rat; type: ADME, organism-based, Urine; set-up: dose 100 mg/kg, route oral; conditions: in vivo; method in brief: as §4
[23] = system: Rattus norvegicus; assay: Mean sodium excretion in rats when compound administered at 40 mg/kg po and vehicle dosed at 148.52 umol/kg; type: ADME, organism-based; set-up: dose 40 mg/kg, route oral; conditions: in vivo; method in brief: as §1
[24] = organism: Rattus norvegicus; assay: Dose required to produce increase in 50 % in urine production vs control groups; type: functional; conditions: Rattus norvegicus, Urine; method in brief: as §6
[25] = Ratio of Na+ to K+ excretion at dose; type: ADME
Method in brief: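 Water-loaded fasted male Sprague-Dawley rats dosed orally in CMC/Tween 80 vehicle and hydrated with water 2.5 mL/100 g. Na+ and K+ in urine pooled over 6 h measured by flame photometry. Na+/K+ excretion ratio computed for each dose; Student t-test against control.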

[26] = system: Rattus norvegicus; assay: Mean Chlorine excretion in rats when compound administered at 2.5 mg/kg po and vehicle dosed at 9.28 umol/kg; type: ADME, organism-based; set-up: dose 2.5 mg/kg, route oral; conditions: in vivo; method in brief: as §3
[27] = system: Rattus norvegicus; assay: Mean urinary output in rats when compound administered at 10 mg/kg po and vehicle dosed at 37.13 umol/kg; type: ADME, organism-based, Urine; set-up: dose 10 mg/kg, route oral; conditions: in vivo; method in brief: as §2
[28] = system: Rattus norvegicus; assay: Mean urinary output in rats when compound administered at 20 mg/kg po and vehicle dosed at 74.26 umol/kg; type: ADME, organism-based, Urine; set-up: dose 20 mg/kg, route oral; conditions: in vivo; method in brief: as §2
[29] = system: Rattus norvegicus; assay: Urinary sodium 2 hr after the compound was administered 100 mg/kg po in rat; type: ADME, organism-based, Urine; set-up: dose 100 mg/kg, route oral; conditions: in vivo; method in brief: as §4
[30] = system: Rattus norvegicus; assay: Mean urinary output in rats when compound administered at 160 mg/kg po and vehicle dosed at 594.07 umol/kg; type: ADME, organism-based, Urine; set-up: dose 160 mg/kg, route oral; conditions: in vivo; method in brief: as §2
[31] = system: Rattus norvegicus; assay: Mean potassium excretion in rats when compound administered at 2.5 mg/kg po and vehicle dosed at 9.28 umol/kg; type: ADME, organism-based; set-up: dose 2.5 mg/kg, route oral; conditions: in vivo; method in brief: as §3
[32] = system: Rattus norvegicus; assay: Volume of urine 6 hr after the compound was administered 100 mg/kg po in rat; type: ADME, organism-based; set-up: dose 100 mg/kg, route oral; conditions: in vivo; method in brief: as §5
[33] = system: Rattus norvegicus; assay: Mean Chlorine excretion in rats when compound administered at 0 mg/kg po and vehicle dosed at 0 umol/kg; type: ADME, organism-based; set-up: dose 0 mg/kg, route oral; conditions: in vivo
[34] = system: Rattus norvegicus; assay: Mean urinary output in rats when compound administered at 40 mg/kg po and vehicle dosed at 148.52 umol/kg; type: ADME, organism-based, Urine; set-up: dose 40 mg/kg, route oral; conditions: in vivo; method in brief: as §2

For CCc1nc2c(nc1C)C(N)=NS(=O)(=O)N2CC, the Na [1] was 0.43 m equiv 6hr-1 kg-1 (body weight)-1, the Na [2] was 5.1 m equiv 6hr-1 kg-1 (body weight)-1 and the V [3] was 21.96 ml 6hr-1 (kg of body weight)-1. For the same compound, the K [4] was 0.52 m equiv 6hr-1 kg-1 (body weight)-1, the Cl- [5] was 2.67 m equiv 6hr-1 kg-1 (body weight)-1 and the Cl- [6] was 3.99 m equiv 6hr-1 kg-1 (body weight)-1. The Cl- [7] was 8.04 m equiv 6hr-1 kg-1 (body weight)-1, the LD50 [8] was 1840 mg/kg and the “Urinary Na+” value [9] was 0.15 m equiv. The Na [10] was 0.45 m equiv 6hr-1 kg-1 (body weight)-1, the V [11] was 25.06 ml 6hr-1 (kg of body weight)-1 and the Urine volume [12] was 2.71 mL. The Urine volume [13] was 5.52 mL, the Na [14] was 8.2 and the Na [15] was 6.14 m equiv 6hr-1 kg-1 (body weight)-1. For the same compound, the K [16] was 0.63 m equiv 6hr-1 kg-1 (body weight)-1, the K [17] was 0.49 m equiv 6hr-1 kg-1 (body weight)-1 and the ED200 [18] was 87.61 mg/kg. The K [19] was 2.06 m equiv 6hr-1 kg-1 (body weight)-1, the Na [20] was 1.21 m equiv 6hr-1 kg-1 (body weight)-1 and the ED2 [21] was 14.62 mg/kg. The “Urinary Na+” value [22] was 0.27 m equiv, the Na [23] was 3.63 m equiv 6hr-1 kg-1 (body weight)-1 and the ED50 [24] was 9.17 mg/kg. The Ratio [25] was 2.43 [middle of 8 runs], the Cl- [26] was 1.21 m equiv 6hr-1 kg-1 (body weight)-1 and the V [27] was 32.6 ml 6hr-1 (kg of body weight)-1. The V [28] was 42.25 ml 6hr-1 (kg of body weight)-1, the “Urinary Na+” value [29] was 0.67 m equiv and the V [30] was 74.26 ml 6hr-1 (kg of body weight)-1. The K [31] was 0.46 m equiv 6hr-1 kg-1 (body weight)-1, the Urine volume [32] was 1.99 mL and the Cl- [33] was 1.02 m equiv 6hr-1 kg-1 (body weight)-1. The V [34] was 59.12 ml 6hr-1 (kg of body weight)-1.
